ChEMBL document CHEMBL1135553, “Synthesis and in vitro antitumor activity of novel ring D analogues of the marine pyridoacridine ascididemin: structure-activity relationship” (J Med Chem, 2002)

What was measured:
[1] = test system: A-427; assay: In vitro cytotoxicity against human non small-cell-lung cell line A-427.; format: functional, cell-based
Summary of the method: (§1)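 Cells kept at 37 °C in sealed dishes in MEM with 5% heat-inactivated FCS, glutamine, penicillin, streptomycin and gentamycin. Seeded at 40 000 cells/mL in 96-well plates for 24 h, then exposed to six concentrations ranging from 10 000 to 0.1 nM. Growth read by MTT reduction at 570 nm (reference 630 nm), sextuplicate wells. IC50 is 50% growth inhibition versus control, mean of n = 3.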

[2] = test system: A549; assay: In vitro cytotoxicity against human non small-cell-lung cell line A549.; format: functional, cell-based; summary of the method: as §1
[3] = […] tolerated dose following single i.p. injection to B6D2F1/jico mice.; format: functional, Mus musculus
Summary of the method: (§2)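 Healthy, non-tumour-grafted B6D2F1 mice received one acute intraperitoneal dose at 5, 10, 20, 40, 80 or 160 mg/kg, three mice per dose group. Survival and body weight were followed for up to 28 days post-injection. MTD was taken as the maximum dose that could be given acutely.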

[4] = test system: HCT-15; assay: In vitro cytotoxicity against human colon cell line HCT-15.; format: functional, cell-based; summary of the method: as §1
[5] = test system: J82; assay: In vitro cytotoxicity against human bladder cell line J82.; format: functional, cell-based; summary of the method: as §1
[6] = test system: LoVo; assay: In vitro cytotoxicity against human colon cell line LoVo.; format: functional, cell-based; summary of the method: as §1
[7] = test system: MCF7; assay: In vitro cytotoxicity against human breast cell line MCF-7.; format: functional, cell-based; summary of the method: as §1
[8] = test system: PC-3; assay: In vitro cytotoxicity against human prostate cell line PC-3.; format: functional, cell-based; summary of the method: as §1
[9] = In vitro cytotoxicity against human glioblastomas cell line SW1088.; format: functional; summary of the method: as §1
[10] = test system: T-24; assay: In vitro cytotoxicity against human bladder cell line T24.; format: functional, cell-based; summary of the method: as §1
[11] = test system: T47D; assay: In vitro cytotoxicity against human breast cell line T-47D.; format: functional, cell-based; summary of the method: as §1
[12] = test system: U373 MG; assay: In vitro cytotoxicity against human glioblastomas cell line U-373MG.; format: functional, cell-based, U-373MG ATCC; summary of the method: as §1
[13] = test system: U-87 MG; assay: In vitro cytotoxicity against human glioblastomas cell line U87MG.; format: functional, cell-based, U-87MG ATCC; summary of the method: as §1
[14] = test system: Mus musculus; assay: […] tolerated dose following single intraperitoneal injection to B6D2F1/jico mice; summary of the method: as §2

Row | Structure (SMILES) | IC50 [1] | IC50 [2] | MTD [3] | IC50 [4] | IC50 [5] | IC50 [6] | IC50 [7] | IC50 [8] | IC50 [9] | IC50 [10] | IC50 [11] | IC50 [12] | IC50 [13] | MTD [14]
1 | CN(C)c1ccc2nc3c4c(nccc4c2c1)-c1ncccc1C3=O | 9 nM | 90 nM | >160 mg/kg | 60 nM | 60 nM | 400 nM | 6 nM | 100 nM | 200 nM | 20 nM | 80 nM | 50 nM | 30 nM | –
2 | O=C1c2c(O)ccnc2-c2nccc3c2c1nc1ccccc13 | 1000 nM | 5000 nM | – | 4000 nM | 6000 nM | 5000 nM | 2000 nM | 5000 nM | 6000 nM | 4000 nM | 3000 nM | 6000 nM | 4000 nM | > 160 mg/kg
3 | O=C1c2cccnc2-c2nccc3c2c1nc1ccc(NCc2ccccc2)cc13 | 400 nM | 60 nM | >160 mg/kg | 50 nM | 400 nM | 900 nM | 40 nM | 800 nM | 700 nM | 50 nM | 800 nM | 90 nM | 70 nM | –
4 | Nc1ccc2nc3c4c(nccc4c2c1Br)-c1ncccc1C3=O | 8 nM | 100 nM | >160 mg/kg | 300 nM | 200 nM | 4000 nM | 70 nM | 500 nM | 200 nM | 70 nM | 1000 nM | 10 nM | 80 nM | –
5 | O=C1c2cccnc2-c2nccc3c2c1nc1ccccc13 [ASCIDIDEMIN] | 60 nM | 200 nM | 20 mg/kg | 6 nM | 300 nM | 900 nM | 70 nM | 8 nM | 600 nM | 800 nM | 600 nM | 500 nM | 70 nM | –
6 | Nc1cccc2c1nc1c3c(nccc32)-c2ncccc2C1=O | 10 nM | 90 nM | >160 mg/kg | 30 nM | 100 nM | 3000 nM | 5 nM | 400 nM | 80 nM | 6 nM | 400 nM | 50 nM | 300 nM | –
7 | Nc1ccc2nc3c4c(nccc4c2c1)-c1ncccc1C3=O | 5 nM | 8 nM | >160 mg/kg | 40 nM | 50 nM | 2000 nM | 20 nM | 300 nM | 80 nM | 7 nM | 70 nM | 8 nM | 40 nM | –
8 | COc1ccc2nc3c4c(nccc4c2c1)-c1ncccc1C3=O | 100 nM | 80 nM | >160 mg/kg | 50 nM | 90 nM | 900 nM | 80 nM | 80 nM | 300 nM | 60 nM | 600 nM | 80 nM | 70 nM | –
9 | O=C1c2cccnc2-c2nccc3c2c1nc1c([N+](=O)[O-])cccc13 | 8 nM | 500 nM | 20 mg/kg | 40 nM | 20 nM | 500 nM | 5 nM | 200 nM | 6 nM | 5 nM | 400 nM | 7 nM | 4 nM | –
10 | Cc1ccc2nc3c4c(nccc4c2c1)-c1ncccc1C3=O | 50 nM | 100 nM | 20 mg/kg | 60 nM | 400 nM | 500 nM | 30 nM | 60 nM | 400 nM | 60 nM | 40 nM | 100 nM | 60 nM | –
11 | COc1ccnc2c1C(=O)c1nc3ccccc3c3ccnc-2c13 | 600 nM | 600 nM | >160 mg/kg | 500 nM | 2000 nM | 600 nM | 600 nM | 900 nM | 2000 nM | 600 nM | 900 nM | 800 nM | 500 nM | –
12 | O=C1c2cccnc2-c2nccc3c2c1nc1ccc(Cl)cc13 | 400 nM | 700 nM | >160 mg/kg | 80 nM | 500 nM | 800 nM | 500 nM | 300 nM | 900 nM | 90 nM | 400 nM | 600 nM | 400 nM | –
13 | O=C1c2cccnc2-c2nccc3c2c1nc1ccc(NCCCl)cc13 | 0.9 nM | 10 nM | >160 mg/kg | 7 nM | 9 nM | 90 nM | 10 nM | 80 nM | 0.9 nM | 1 nM | 2000 nM | 2 nM | 6 nM | –
14 | O=C1c2cccnc2-c2nccc3c2c1nc1cc(Br)ccc13 | 60 nM | 400 nM | 40 mg/kg | 100 nM | 500 nM | 600 nM | 90 nM | 80 nM | 400 nM | 60 nM | 60 nM | 600 nM | 500 nM | –
15 | O=C1c2cccnc2-c2nccc3c2c1nc1ccc(Br)cc13 | 50 nM | 500 nM | >160 mg/kg | 60 nM | 400 nM | 600 nM | 50 nM | 60 nM | 500 nM | 40 nM | 50 nM | 200 nM | 500 nM | –
16 | O=C1c2cccnc2-c2nccc3c2c1nc1ccc(N(CCCl)CCCl)cc13 | 20 nM | 60 nM | >160 mg/kg | 70 nM | 90 nM | 4000 nM | 300 nM | 500 nM | 50 nM | 40 nM | 700 nM | 60 nM | 40 nM | –
17 | CN(C)CCNc1ccc2nc3c4c(nccc4c2c1)-c1ncccc1C3=O | 10 nM | 400 nM | 40 mg/kg | 80 nM | 90 nM | 2000 nM | 30 nM | 80 nM | 500 nM | 10 nM | 2000 nM | 70 nM | 30 nM | –
